The record followed here is article PMC4511165 (Biochemistry, 2015).

Entries after “also recorded” stand apart in the source; their conditions may differ.

Series [1] has as its target T1, MMP-8 (Homo sapiens, UniProt P22894). The series can be described thus: Hydrolysis of fluorogenic. The class given is biochemical. The conditions noted are these: 30 °C; for hydrolysis of fluorogenic peptomer by MMP-8: FRET kinetic assay, TSB*Zn buffer. Put shortly:
(§1)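 Enzymes were activated with 1 mM […] at 37 °C for 60 min and diluted in TSB*Zn. The Mca/Dnp substrate was equilibrated in TSB at 4 °C for 24 h and quantified at 363 nm (εDnp 15900 M−1 cm−1). Twelve 1:1 dilutions were made from a 100 µM stock, and enzyme was added from a 100 nM 20× stock. Fluorescence was read every 8 s for 600 s at 30 °C, with a final read at 24 h. The 25 µM sample was analysed by HPLC for % cleavage; triplicate.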

The target of series [2] is T2, MMP-14/MT1-MMP (ectodomain, soluble MT1-MMP) (Homo sapiens, UniProt P50281). The series can be described thus: Hydrolysis of fluorogenic. The class given is biochemical. The method, boiled down:
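Soluble ectodomain was activated with 0.1 equiv trypsin-3 for 1 h at 37 °C, quenched with AEBSF and diluted in TSB*Zn. The Mca/Dnp substrate was equilibrated in TSB at 4 °C for 24 h and quantified at 363 nm. Twelve 1:1 dilutions were made from a 100 µM stock, and enzyme was added from a 100 nM 20× stock. Fluorescence was read every 8 s for 600 s at 30 °C, with a final read at 24 h. The 25 µM sample was analysed by HPLC for % cleavage; triplicate.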

Series [3] concerns the target T3, MMP-13 (Homo sapiens, UniProt P45452). The series can be described thus: Hydrolysis of fluorogenic. The class given is biochemical. The method, boiled down:
as §1

In series [4] the target is T4, MMP-1 (Homo sapiens, UniProt P03956).
T4 sequence (P03956 100-469): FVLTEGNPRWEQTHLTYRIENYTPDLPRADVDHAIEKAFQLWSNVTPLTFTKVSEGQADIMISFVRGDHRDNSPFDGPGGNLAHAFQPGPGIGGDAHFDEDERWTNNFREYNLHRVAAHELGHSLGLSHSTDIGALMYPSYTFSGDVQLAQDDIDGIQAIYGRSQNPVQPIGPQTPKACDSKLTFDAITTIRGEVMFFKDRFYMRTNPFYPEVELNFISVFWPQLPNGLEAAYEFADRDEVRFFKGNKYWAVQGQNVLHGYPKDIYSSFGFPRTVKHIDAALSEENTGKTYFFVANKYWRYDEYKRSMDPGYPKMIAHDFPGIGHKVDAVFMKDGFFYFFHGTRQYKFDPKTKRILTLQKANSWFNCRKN
The series can be described thus: Hydrolysis of fluorogenic. It counts as biochemical. The conditions noted are these: 30 °C; for hydrolysis of fluorogenic peptomer by MMP-1: FRET kinetic assay, TSB*Zn buffer. The method, boiled down: as §1

Another series concerns the target MMP-3 (Homo sapiens, UniProt P08254). The experiment in a line: Hydrolysis of Ac-pfTHP-1 by noncollagenolytic MMP-3. The class given is biochemical. The conditions noted are these: data not shown.
Series [5] concerns the target T1, MMP-8. The series can be described thus: HPLC-monitored hydrolysis of peptomeric THPs by MMP-8. The class given is biochemical. The conditions noted are these: room temperature, 24 h; MALDI-TOF MS / HPLC of products. The method, boiled down:
(§2)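 Full-length human enzymes were activated with 1 mM […] for 60 min at 37 °C, then diluted to 100 nM in ice-cold TSB*Zn (Tris, NaCl, CaCl2, ZnCl2, Brij-35, pH 7.5). Substrates were pre-equilibrated in TSB at 4 °C for 24 h. Reactions used 20 nM enzyme at 1:1000 enzyme:substrate for 24 h at room temperature (some also at 37 °C). Reactions were quenched with 50 mM EDTA; triplicate RP-HPLC peak integration at 220 nm, with MALDI-TOF identifying products.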

Series [6] addresses T2, MMP-14/MT1-MMP (ectodomain, soluble MT1-MMP). The experiment in a line: HPLC-monitored hydrolysis of peptomeric THPs by MT1-MMP. The class given is biochemical. The conditions noted are these: room temperature, 24 h; MALDI-TOF MS / HPLC of products. The method, boiled down:
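Soluble ectodomain was activated with 0.1 equiv trypsin-3 for 1 h at 37 °C. Trypsin was quenched with 100 equiv AEBSF for 15 min at room temperature, then the enzyme was diluted in cold TSB*Zn (pH 7.5). Substrates were pre-equilibrated in TSB at 4 °C for 24 h. Reactions used 20 nM enzyme at 1:1000 enzyme:substrate for 24 h at room temperature (some also at 37 °C). Reactions were quenched with 50 mM EDTA; triplicate RP-HPLC integration at 220 nm, MALDI-TOF for products.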

For series [7], the target named is T4, MMP-1. The experiment in a line: HPLC-monitored hydrolysis of peptomeric THPs by MMP-1. The class given is biochemical. The conditions noted are these: room temperature, 24 h; MALDI-TOF MS / HPLC of products. Put shortly: as §2
The target in series [8] is T3, MMP-13. The series can be described thus: HPLC-monitored hydrolysis of peptomeric THPs by MMP-13. It counts as biochemical. The conditions noted are these: 24 h; for cleavage site, MMP-13: room temperature, MALDI-TOF MS / HPLC of products. The method, boiled down:
as §2

Series [9] deals with T1, MMP-8. The series can be described thus: Inhibition of MMP-8 by non-cleaved peptomers. It counts as biochemical. The conditions noted are these: MS-1 up to 200 µM; concentration for MS-2 not given; data not shown.
The target in series [10] is T3, MMP-13. The series can be described thus: Inhibition of MMP-13 by non-cleaved peptomers. It counts as biochemical. The conditions noted are these: MS-1 up to 200 µM; concentration for MS-2 not given; data not shown.
For series [11], the target named is T4, MMP-1. The experiment in a line: Inhibition of MMP-1 by non-cleaved peptomers. It counts as biochemical. The conditions noted are these: MS-1 up to 200 µM; concentration for MS-2 not given; data not shown.
A further series deals with MMP-14/MT1-MMP (Homo sapiens, UniProt P50281). The experiment in a line: Inhibition of MT1-MMP by non-cleaved peptomers. It counts as biochemical. The conditions noted are these: MS-1 up to 200 µM; concentration for MS-2 not given; data not shown.
The next series can be described thus: CD thermal transition. It counts as physicochemical. The conditions noted are these: decrease relative to α1(I)772–786 THP.
The mark [12] stands for this setting: RP-HPLC, 25 µM peptomer, 24 h, data not shown.
The mark [13] stands for this setting: RP-HPLC, 25 µM peptomer, 30 °C, 24 h, data not shown.

T1 sequence (P22894 101-467): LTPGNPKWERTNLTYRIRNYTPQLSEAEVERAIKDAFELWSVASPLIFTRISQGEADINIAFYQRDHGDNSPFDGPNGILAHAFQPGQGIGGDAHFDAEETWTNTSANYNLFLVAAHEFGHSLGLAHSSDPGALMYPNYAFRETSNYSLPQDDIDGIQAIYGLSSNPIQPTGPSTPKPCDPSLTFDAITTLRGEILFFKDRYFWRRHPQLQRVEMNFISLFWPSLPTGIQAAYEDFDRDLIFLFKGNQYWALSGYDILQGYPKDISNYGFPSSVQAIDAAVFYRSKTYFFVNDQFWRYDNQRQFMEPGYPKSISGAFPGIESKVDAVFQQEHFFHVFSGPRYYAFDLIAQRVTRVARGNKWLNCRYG
Sequence of MMP-3 (P08254 100-477, species assumed): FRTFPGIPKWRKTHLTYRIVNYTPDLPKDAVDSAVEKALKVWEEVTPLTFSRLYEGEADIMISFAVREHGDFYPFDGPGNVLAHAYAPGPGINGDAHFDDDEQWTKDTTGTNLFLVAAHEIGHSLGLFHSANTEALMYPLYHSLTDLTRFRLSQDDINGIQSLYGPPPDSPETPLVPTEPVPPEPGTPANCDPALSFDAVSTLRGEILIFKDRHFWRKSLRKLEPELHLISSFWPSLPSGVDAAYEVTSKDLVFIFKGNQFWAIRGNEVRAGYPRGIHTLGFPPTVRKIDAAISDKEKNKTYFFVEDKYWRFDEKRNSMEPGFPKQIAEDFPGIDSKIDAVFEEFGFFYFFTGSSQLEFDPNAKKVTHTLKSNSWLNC

“Ac-(GPO)4-GP-Lys(Mca)-G-Sar-AGQRGV-Lys(Dnp) G-NLeu-O(GPO)4-NH2 [Ac-pfTHP-1]”: the “hydrolysis of fluorogenic peptomer by MMP-8” value at MMP-8 [1] was “unable to hydrolyze”. Further, the “hydrolysis by MMP-8” value at MMP-8 [1] (setting [12]) was less than 2%. Moreover, the “hydrolysis by MT1-MMP” value in [2] (setting [13]) is recorded as 22%. In addition, in [2], the “cleavage sites of fluorogenic peptomer, MT1-MMP” value is “Gly781–Val782 and Arg780–Gly781 bonds”. Moreover, the “hydrolysis by MMP-13” value at MMP-13 [3] (setting [13]) was found to be 65%. Further, the “cleavage site of fluorogenic peptomer, MMP-13” value on MMP-13 [3] was “between Gly778 and Gln779”. Besides, on MMP-1 [4], the “hydrolysis of fluorogenic peptomer by MMP-1” value is reported as “unable to hydrolyze”. Also, the “hydrolysis by MMP-1” value at MMP-1 [4] (setting [12]) is less than 1%. The “hydrolysis by MMP-3” value on MMP-3 is given as “not able to hydrolyze”.
As for “(GPO)4GPQGIAGQRGVVG-NLeu-O(GPO)4-NH2 [MS-7]”, on MMP-8 [5], the “cleavage site, MMP-8” value is “Gly775–Ile776 bond”. Also, the “cleavage site, MT1-MMP” value in series [6] is “Gly775–Ile776 bond”. Moreover, the “cleavage site, MMP-1” value at MMP-1 [7] is reported as “Gly775–Ile776 bond”. The “difference in MMP-13 hydrolysis versus parent THP” value at MMP-13 [8] (37 °C, RP-HPLC, peptomer better substrate than parent THP) was 2 fold. In addition, on MMP-13 [8], the “cleavage site, MMP-13” value is recorded as “Gly775–Ile776 bond”.
For the substance “(GPO)4-GPQG-NIle-AGQRGVVGLO(GPO)4-NH2 [MS-1]”, at MMP-8 [9], the “inhibition of MMP-8” value is on record as “No inhibition”. For the same substance, the “inhibition of MMP-13” value against MMP-13 [10] is “No inhibition”. Moreover, on MMP-1 [11], the “inhibition of MMP-1” value is “No inhibition”. The “inhibition of MT1-MMP” value against MMP-14/MT1-MMP is “No inhibition”.
Regarding “(GPO)4G-Sar-QGIAGQRGVVGLO(GPO)4-NH2 [MS-4]”, the “Tm lower than that of parent THP by” value in “CD thermal transition” amounted to 4 °C.
On to “(GPO)4GPQGWAGQRGVVG-NLeu-O(GPO)4-NH2 [MS-10]”, for which the “cleavage site, MMP-8” value at MMP-8 [5] was “Gly775-Trp776 bond”. For the same substance, the “cleavage site, MT1-MMP” value in [6] is listed as “Gly775-Trp776 bond; also recorded: occurring at several bonds”. The “cleavage site, MMP-13” value at MMP-13 [8] is given as “Gly775-Trp776 bond”.
As to “(GPO)4GPQ-Sar-IAGQRGVVG-NLeu-GLO(GPO)4- NH2 [MS-9]”, the “cleavage site, MMP-8” value on MMP-8 [5] is “between Sar775 and Ile776”. Besides, the “cleavage site, MT1-MMP” value in [6] was “between Sar775 and Ile776”. Moreover, the “Tm lower than that of parent THP by” value in “CD thermal transition” came to 13.5 °C. Also, the “cleavage site, MMP-1” value on MMP-1 [7] is “between Sar775 and Ile776”. Further, the “cleavage site, MMP-13” value on MMP-13 [8] was “between Sar775 and Ile776”.
“(GPO)4GP-Lys(Mca)-G-Sar-AGQRGV-Lys(Dnp)-G- NLeu-O(GPO)4-NH2 [pfTHP-1]”: the “hydrolysis of fluorogenic peptomer by MMP-8” value on MMP-8 [1] is on record as “unable to hydrolyze”. The “cleavage sites of fluorogenic peptomer, MT1-MMP” value in series [2] was “Gly781–Val782 and Arg780–Gly781 bonds”. For the same substance, the “cleavage site of fluorogenic peptomer, MMP-13” value at MMP-13 [3] was “between Gly778 and Gln779”. At MMP-1 [4], the “hydrolysis of fluorogenic peptomer by MMP-1” value is reported as “unable to hydrolyze”.
Take “(GPO)4GPQ-Sar-IAGQRGVVGLO(GPO)4-NH2 [MS-3]”: the “cleavage site, MMP-8” value on MMP-8 [5] was “between Sar775 and Ile776”. Also, in series [6], the “cleavage site, MT1-MMP” value is “between Sar775 and Ile776”. For the same substance, the “Tm lower than that of parent THP by” value in the series “CD thermal transition” is 20 °C. For the same substance, on MMP-1 [7], the “cleavage site, MMP-1” value was “between Sar775 and Ile776”. In addition, on MMP-13 [8], the “cleavage site, MMP-13” value is “between Sar775 and Ile776”.
